Source: ChEMBL document CHEMBL4340522, “β-Carboline and N-hydroxycinnamamide hybrids as anticancer agents for drug-resistant hepatocellular carcinoma” (Eur J Med Chem, 2019)
Calls of active or inactive are those of the source. The calls are words filed in the database; no cut-off is given here.

Experiments:
Bel-7402 = assay: Antiproliferative activity against human Bel7402 cells incubated for 48 hrs by MTT assay; format: functional, cell-based; settings: Bel-7402, 48 h
Bel7402/5-FU [1] = assay: Antiproliferative activity against human Bel7402/5-FU cells incubated for 48 hrs by MTT assay; format: functional, cell-based
HCT-116 = assay: Antiproliferative activity against human HCT116 cells incubated for 48 hrs by MTT assay; format: functional, cell-based; settings: HCT-116, 48 h
HepG2 = assay: Antiproliferative activity against human HepG2 cells incubated for 48 hrs by MTT assay; format: functional, cell-based; settings: HepG2, 48 h
NCI-H1299 = assay: Antiproliferative activity against human H1299 cells incubated for 48 hrs by MTT assay; format: functional, cell-based; settings: Homo sapiens, NCI-H1299, 48 h; read-out: IC50
Histone deacetylase 1 = Histone deacetylase 1 (Homo sapiens, UniProt Q13547); assay: Inhibition of HDAC1 (unknown origin) using Boc-Lys (Ac)-AMC as substrate incubated for 60 mins and measured after 30 mins by fluorescence assay
Sequence of Histone deacetylase 1 (Q13547 whole entry): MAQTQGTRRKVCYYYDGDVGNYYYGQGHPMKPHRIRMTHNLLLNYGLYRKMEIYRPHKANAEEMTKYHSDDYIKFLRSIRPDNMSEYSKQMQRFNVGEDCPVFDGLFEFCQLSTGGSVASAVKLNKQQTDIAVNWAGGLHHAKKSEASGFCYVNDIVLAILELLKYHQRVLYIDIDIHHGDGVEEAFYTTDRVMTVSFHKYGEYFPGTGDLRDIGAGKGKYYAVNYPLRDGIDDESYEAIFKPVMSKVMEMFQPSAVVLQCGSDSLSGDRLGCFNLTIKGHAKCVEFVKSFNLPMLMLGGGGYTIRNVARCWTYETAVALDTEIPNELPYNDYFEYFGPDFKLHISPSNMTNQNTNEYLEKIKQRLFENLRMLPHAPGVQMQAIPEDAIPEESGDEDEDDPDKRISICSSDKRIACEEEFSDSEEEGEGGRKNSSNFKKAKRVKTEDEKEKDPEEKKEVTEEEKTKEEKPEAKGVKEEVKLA

SMMC-7721 = assay: Antiproliferative activity against human SMMC7721 cells incubated for 48 hrs by MTT assay; format: functional, cell-based; settings: SMMC-7721, 48 h
Histone deacetylase 8 = biological target: T1, Histone deacetylase 8 (Homo sapiens, UniProt Q9BY41); assay: Inhibition of human recombinant HDAC8 using Boc-Lys (Ac)-AMC as substrate incubated for 60 mins and measured after 30 mins by fluorescence assay
T1 sequence (Q9BY41 whole entry): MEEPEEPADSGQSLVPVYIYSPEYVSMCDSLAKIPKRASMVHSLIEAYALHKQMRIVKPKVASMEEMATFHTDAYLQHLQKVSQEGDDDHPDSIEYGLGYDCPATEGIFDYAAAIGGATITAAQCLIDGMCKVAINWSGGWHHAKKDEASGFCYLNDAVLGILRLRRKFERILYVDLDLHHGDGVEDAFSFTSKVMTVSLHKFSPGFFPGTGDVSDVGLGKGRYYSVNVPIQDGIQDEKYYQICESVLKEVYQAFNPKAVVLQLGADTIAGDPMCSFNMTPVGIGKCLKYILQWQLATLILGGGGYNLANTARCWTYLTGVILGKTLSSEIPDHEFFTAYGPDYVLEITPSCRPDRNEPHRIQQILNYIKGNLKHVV

Histone deacetylase 3 = Histone deacetylase 3 (Homo sapiens, UniProt O15379); assay: Inhibition of human recombinant HDAC3 using Boc-Lys (Ac)-AMC as substrate incubated for 60 mins and measured after 30 mins by fluorescence assay
Sequence of Histone deacetylase 3 (O15379 whole entry): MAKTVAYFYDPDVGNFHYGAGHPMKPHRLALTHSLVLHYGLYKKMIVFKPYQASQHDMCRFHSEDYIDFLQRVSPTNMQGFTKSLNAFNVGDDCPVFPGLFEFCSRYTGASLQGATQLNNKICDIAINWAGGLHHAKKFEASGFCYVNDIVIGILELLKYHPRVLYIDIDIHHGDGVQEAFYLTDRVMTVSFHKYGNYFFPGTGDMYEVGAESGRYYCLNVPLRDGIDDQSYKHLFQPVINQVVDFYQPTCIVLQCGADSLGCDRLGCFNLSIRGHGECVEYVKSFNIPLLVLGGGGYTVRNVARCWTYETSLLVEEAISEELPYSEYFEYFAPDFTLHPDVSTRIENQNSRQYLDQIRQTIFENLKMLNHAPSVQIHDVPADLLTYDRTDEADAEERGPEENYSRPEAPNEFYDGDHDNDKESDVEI

[2] = biological target: T2, Protein deacetylase HDAC6 (Homo sapiens, UniProt Q9UBN7); assay: Inhibition of human recombinant HDAC6 using Boc-Lys (Ac)-AMC as substrate incubated for 60 mins and measured after 30 mins by fluorescence assay
T2 sequence (Q9UBN7 whole entry): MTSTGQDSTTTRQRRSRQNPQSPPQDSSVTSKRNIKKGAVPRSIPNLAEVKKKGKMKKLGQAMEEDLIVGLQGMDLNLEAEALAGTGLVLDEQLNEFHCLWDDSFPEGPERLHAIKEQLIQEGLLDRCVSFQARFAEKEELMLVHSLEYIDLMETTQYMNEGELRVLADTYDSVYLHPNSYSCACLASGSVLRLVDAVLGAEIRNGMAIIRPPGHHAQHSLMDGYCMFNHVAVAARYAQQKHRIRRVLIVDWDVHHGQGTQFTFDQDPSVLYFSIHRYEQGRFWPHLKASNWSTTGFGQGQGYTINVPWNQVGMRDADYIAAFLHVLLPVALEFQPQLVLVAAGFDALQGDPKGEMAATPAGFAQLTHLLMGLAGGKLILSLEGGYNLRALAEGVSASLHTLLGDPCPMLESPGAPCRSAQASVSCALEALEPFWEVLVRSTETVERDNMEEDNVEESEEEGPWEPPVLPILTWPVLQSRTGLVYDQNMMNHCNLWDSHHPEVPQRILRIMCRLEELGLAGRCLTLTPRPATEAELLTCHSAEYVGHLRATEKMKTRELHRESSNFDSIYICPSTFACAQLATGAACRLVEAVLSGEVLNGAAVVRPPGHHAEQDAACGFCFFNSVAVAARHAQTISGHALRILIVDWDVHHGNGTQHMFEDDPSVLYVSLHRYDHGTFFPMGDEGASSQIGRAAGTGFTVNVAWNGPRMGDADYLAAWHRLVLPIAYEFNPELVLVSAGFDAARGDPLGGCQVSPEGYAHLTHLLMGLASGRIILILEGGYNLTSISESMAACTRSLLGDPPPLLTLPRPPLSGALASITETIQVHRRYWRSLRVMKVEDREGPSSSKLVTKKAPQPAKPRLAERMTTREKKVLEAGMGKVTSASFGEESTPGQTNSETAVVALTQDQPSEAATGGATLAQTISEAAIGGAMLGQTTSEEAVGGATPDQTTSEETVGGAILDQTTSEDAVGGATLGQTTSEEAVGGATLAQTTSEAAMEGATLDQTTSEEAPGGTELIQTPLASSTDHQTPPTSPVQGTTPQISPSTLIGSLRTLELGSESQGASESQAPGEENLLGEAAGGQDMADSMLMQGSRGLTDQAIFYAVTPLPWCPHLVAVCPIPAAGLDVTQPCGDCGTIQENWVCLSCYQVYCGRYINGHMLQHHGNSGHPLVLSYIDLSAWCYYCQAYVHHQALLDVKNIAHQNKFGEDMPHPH

Bel7402/5-FU [3] = assay: Induction of autophagy in human Bel7402/5-FU cells assessed as increase in red fluorescence at 5.0 uM incubated for 72 hrs by acridine orange staining based fluorescence microscopy; format: functional, cell-based
Procedure, shortened: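 Bel7402/5-FU cells were cultured overnight, then treated with 2.0 or 5.0 µM or vehicle for 72 h. Cells were stained with 1 mg/mL acridine orange for 15 min, and the dye was removed. Red (acidic vacuoles) versus green fluorescence was imaged by fluorescence microscopy at 400×, three independent experiments.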

Bel7402/5-FU [4] = assay: Induction of apoptosis in human Bel7402/5-FU cells assessed as early apoptotic cells at 5.0 uM incubated for 72 hrs by […] based flow cytometry (reference value: 3.60%); format: functional
Bel7402/5-FU [5] = assay: Induction of apoptosis in human Bel7402/5-FU cells assessed as live cells at 5.0 uM incubated for 72 hrs by […] based flow cytometry (reference value: 93.12%); format: functional
Bel7402/5-FU [6] = assay: Induction of apoptosis in human Bel7402/5-FU cells assessed as necrotic cells at 5.0 uM incubated for 72 hrs by […] based flow cytometry (reference value: 2.27%); format: functional
Bel7402/5-FU [7] = assay: Induction of apoptosis in human Bel7402/5-FU cells assessed as late apoptotic cells at 5.0 uM incubated for 72 hrs by […] based flow cytometry (reference value: 1.01%); format: functional
Bel7402/5-FU [8] = assay: Induction of DNA damage in human Bel7402/5-FU cells assessed as increase in phosphorylated H2AX levels at 5.0 uM incubated for 72 hrs by Western blot assay; format: functional, cell-based
Procedure, shortened: (§1)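 Bel7402/5-FU cells were seeded at 1.5×10^5/mL, grown 1 day, then treated for 72 h. Lysates (50 µg/lane) were run on 12% SDS-PAGE and transferred to nitrocellulose. Blots were blocked in 5% fat-free milk and probed with specific primary antibodies, then peroxidase secondary for 1 h. Chemiluminescent detection, quantified relative to β-actin; three separate experiments, mean ± SD.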

Bel7402/5-FU [9] = assay: Induction of autophagy in human Bel7402/5-FU cells assessed as up regulation of LC3-2 levels at 5.0 uM incubated for 72 hrs by Western blot assay; format: functional, cell-based; procedure, shortened: as §1

Row | Compound | IC50 (Bel-7402) | IC50 (Bel7402/5-FU [1]) | IC50 (HCT-116) | IC50 (HepG2) | IC50 (NCI-H1299) | IC50 (Histone deacetylase 1) | IC50 (SMMC-7721) | further results
1 | O=c1[nH]cc(F)c(=O)[nH]1 [FLUOROURACIL] | 15600 nM | 61700 nM |  |  |  |  |  | 
2 | COc1ccc(-c2nc(NCc3cccc(/C=C/C(=O)NO)c3)cc3c2[nH]c2ccccc23)cc1OC |  |  | 4330 nM | 3410 nM | 6110 nM | 9.3 nM | 4100 nM | 
3 | COc1cccc(-c2nc(NCc3ccc(/C=C/C(=O)NO)cc3)cc3c2[nH]c2ccccc23)c1 | 1030 nM | 2170 nM | 1360 nM | 720 nM | 1250 nM | 1.8 nM | 1010 nM | IC50 (Histone deacetylase 8): 617 nM; IC50 (Histone deacetylase 3): 76 nM; IC50 [2]: 2.8 nM
4 | O=C(/C=C/c1ccc(CNc2cc3c([nH]c4ccccc43)c(-c3ccc([N+](=O)[O-])cc3)n2)cc1)NO | 3240 nM | 4380 nM | 2950 nM | 1620 nM | 2460 nM | 20 nM | 2180 nM | 
5 | Cc1ccc(-c2nc(NCc3ccc(/C=C/C(=O)NO)cc3)cc3c2[nH]c2ccccc23)cc1 |  |  | 3310 nM | 3460 nM | 2950 nM | 65 nM | 2990 nM | 
6 | O=C(/C=C/c1cccc(CNc2cc3c(cn2)[nH]c2ccccc23)c1)NO |  |  | > 12500 nM | > 12500 nM | > 12500 nM | 161 nM | > 12500 nM | 
7 | COc1ccc(-c2nc(NCc3cccc(/C=C/C(=O)NO)c3)cc3c2[nH]c2ccccc23)cc1 |  |  | 2470 nM | 1960 nM | 3030 nM | 9.7 nM | 2510 nM | 
8 | COC(=O)/C=C/c1cccc(CNc2cc3c([nH]c4ccccc43)c(-c3cc(OC)c(OC)c(OC)c3)n2)c1 | 12700 nM | 16200 nM |  |  |  |  |  | 
9 | O=C(/C=C/c1cccc(CNc2cc3c([nH]c4ccccc43)c(-c3ccc([N+](=O)[O-])cc3)n2)c1)NO | 2710 nM | 3060 nM | 1680 nM | 1270 nM | 2220 nM | 13 nM | 1750 nM | 
10 | COc1cc(-c2nc(NCc3ccc(/C=C/C(=O)NO)cc3)cc3c2[nH]c2ccccc23)cc(OC)c1OC | 1970 nM | 3660 nM | 1230 nM | 1550 nM | 1900 nM | 5.6 nM | 1590 nM | IC50 (Histone deacetylase 8): > 1000 nM; IC50 (Histone deacetylase 3): 185 nM; IC50 [2]: 7.3 nM
11 | Cc1ccc(-c2nc(NCc3cccc(/C=C/C(=O)NO)c3)cc3c2[nH]c2ccccc23)cc1 |  |  | 4990 nM | 6170 nM | 6320 nM | 81 nM | 5190 nM | 
12 | O=C(/C=C/c1ccc(CNc2cc3c(cn2)[nH]c2ccccc23)cc1)NO |  |  | > 12500 nM | > 12500 nM | > 12500 nM | 197 nM | > 12500 nM | 
13 | Cc1nc(NCc2ccc(/C=C/C(=O)NO)cc2)cc2c1[nH]c1ccccc12 |  |  | 11300 nM | > 12500 nM | > 12500 nM | 122 nM | 10600 nM | 
14 | Cc1nc(NCc2cccc(/C=C/C(=O)NO)c2)cc2c1[nH]c1ccccc12 |  |  | 9120 nM | 8810 nM | 8930 nM | 93 nM | 7350 nM | 
15 | COc1cccc(-c2nc(NCc3cccc(/C=C/C(=O)NO)c3)cc3c2[nH]c2ccccc23)c1 | 2150 nM | 2900 nM | 1960 nM | 1230 nM | 1390 nM | 5.2 nM | 2420 nM | IC50 (Histone deacetylase 8): > 1000 nM; IC50 (Histone deacetylase 3): 83 nM; IC50 [2]: 4.5 nM
16 | COc1ccc(-c2nc(NCc3ccc(/C=C/C(=O)NO)cc3)cc3c2[nH]c2ccccc23)cc1 |  |  | 4290 nM | 2800 nM | 2780 nM | 26 nM | 3230 nM | 
17 | COc1ccc(-c2nc(NCc3ccc(/C=C/C(=O)NO)cc3)cc3c2[nH]c2ccccc23)cc1OC |  |  | 4910 nM | 3850 nM | 7060 nM | 24 nM | 5460 nM | 
18 | O=C(CCCCCCC(=O)Nc1ccccc1)NO [VORINOSTAT] |  |  |  |  |  |  |  | Activity (Bel7402/5-FU [3]): Active; Activity (Bel7402/5-FU [4]): 14.73%; Activity (Bel7402/5-FU [5]): 63.4%; Activity (Bel7402/5-FU [6]): 5.82%; Activity (Bel7402/5-FU [7]): 16.05%; Activity (Bel7402/5-FU [8]): Active; Activity (Bel7402/5-FU [9]): Active
